# In ChEMBL document CHEMBL2040727, “Substituted thiazoles VI. Synthesis and antitumor activity of new 2-acetamido- and 2 or 3-propanamido-thiazole analogs” (2012):
# What was measured:
# Assay type in all cases: functional
# SW-620 = assay: Growth inhibition of human SW620 cells at 10 uM after 48 hrs by coulter counter analysis; conditions: SW-620, 48 h, read-out: GI
# Procedure, shortened: (§1)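 Single-dose screen in the NCI 60 cell line panel. Cells grown in RPMI 1640 with 10% FBS. Compounds dissolved in DMSO and diluted in phosphate buffered saline, final DMSO under 1%. Duplicate wells seeded from culture at 6 × 10⁴ cells/ml. Incubated 48 h at 37 °C, humidified, 5% CO2. Cells diluted tenfold in saline and Coulter-counted. Percent growth inhibition computed against PBS/DMSO controls.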
# NCI-H23 = assay: Growth inhibition of human NCI-H23 cells at 10 uM after 48 hrs by coulter counter analysis; conditions: NCI-H23, 48 h, read-out: GI
# Procedure, shortened: (§2)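 Single-dose NCI 60-line panel screen of test compounds. Cells grown in RPMI 1640 with 10% FBS. Compounds dissolved in DMSO, then diluted in phosphate buffer saline (final DMSO below 1%). Wells run in duplicate at 6 × 10⁴ cells/ml. Controls held PBS and DMSO at matching dilutions. Incubation 48 h at 37 °C under humidified 5% CO2. Cells diluted tenfold in saline and counted by Coulter counter. Percent growth inhibition taken from mean-graph of treated-cell growth.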
# HCT-116 = assay: Growth inhibition of human HCT116 cells at 10 uM after 48 hrs by coulter counter analysis; conditions: HCT-116, 48 h, read-out: GI; procedure, shortened: as §2
# U-251 = assay: Growth inhibition of human U251 cells at 10 uM after 48 hrs by coulter counter analysis; conditions: U-251, 48 h, read-out: GI; procedure, shortened: as §1
# HCT-15 = assay: Growth inhibition of human HCT15 cells at 10 uM after 48 hrs by coulter counter analysis; conditions: HCT-15, 48 h, read-out: GI; procedure, shortened: as §2
# SR = assay: Growth inhibition of human SR cells at 10 uM after 48 hrs by coulter counter analysis; conditions: read-out: GI; procedure, shortened: as §1
# NCI-H322M = assay: Growth inhibition of human NCI-H322M cells at 10 uM after 48 hrs by coulter counter analysis; conditions: read-out: GI; procedure, shortened: as §2
# MCF7 = assay: Growth inhibition of human MCF7 cells at 10 uM after 48 hrs by coulter counter analysis; conditions: MCF7, 48 h, read-out: GI; procedure, shortened: as §2
# SF-295 = assay: Growth inhibition of human SF295 cells at 10 uM after 48 hrs by coulter counter analysis; conditions: SF-295, 48 h, read-out: GI; procedure, shortened: as §2
# PC-3 = assay: Growth inhibition of human PC3 cells at 10 uM after 48 hrs by coulter counter analysis; conditions: PC-3, 48 h, read-out: GI; procedure, shortened: as §2
# SF-268 = assay: Growth inhibition of human SF268 cells at 10 uM after 48 hrs by coulter counter analysis; conditions: SF-268, 48 h, read-out: GI; procedure, shortened: as §2
# Malme-3M = assay: Growth inhibition of human MALME-3M cells at 10 uM after 48 hrs by coulter counter analysis; conditions: read-out: GI; procedure, shortened: as §2
# MOLT-4 = assay: Growth inhibition of human MOLT4 cells at 10 uM after 48 hrs by coulter counter analysis; conditions: MOLT-4, 48 h, read-out: GI; procedure, shortened: as §2
# [1] = Growth inhibition of human Hs 578T cells at 10 uM after 48 hrs by coulter counter analysis; conditions: read-out: GI; procedure, shortened: as §2
# IGROV-1 = assay: Growth inhibition of human IGROV1 cells at 10 uM after 48 hrs by coulter counter analysis; conditions: IGROV-1, 48 h, read-out: GI; procedure, shortened: as §2
# COLO 205 = assay: Growth inhibition of human COLO205 cells at 10 uM after 48 hrs by coulter counter analysis; conditions: COLO 205, 48 h, read-out: GI; procedure, shortened: as §2
# RXF 393 = assay: Growth inhibition of human RXF393 cells at 10 uM after 48 hrs by coulter counter analysis; conditions: RXF 393, 48 h, read-out: GI; procedure, shortened: as §2
# UACC-62 = assay: Growth inhibition of human UACC62 cells at 10 uM after 48 hrs by coulter counter analysis; conditions: UACC-62, 48 h, read-out: GI; procedure, shortened: as §1
# DU-145 = assay: Growth inhibition of human DU145 cells at 10 uM after 48 hrs by coulter counter analysis; conditions: DU-145, 48 h, read-out: GI; procedure, shortened: as §2
# HL-60(TB) = assay: Growth inhibition of human HL-60(TB) cells at 10 uM after 48 hrs by coulter counter analysis; conditions: HL-60, 48 h, read-out: GI
# Procedure, shortened: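 Cells grown in RPMI 1640 with 10% FBS. Compound was dissolved in DMSO and diluted in PBS (under 1% DMSO final), then added in duplicate wells to culture at 6 × 10⁴ cells/ml. PBS/DMSO vehicle controls were included. Incubated at 37 °C, humidified 5% CO₂, for 48 h. Cells were diluted 10-fold in saline and Coulter-counted. Single-dose NCI-60 screen, read as percent growth inhibition.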
# RPMI-8226 = assay: Growth inhibition of human RPMI8226 cells at 10 uM after 48 hrs by coulter counter analysis; conditions: RPMI-8226, 48 h, read-out: GI; procedure, shortened: as §2
# M14 = assay: Growth inhibition of human M14 cells at 10 uM after 48 hrs by coulter counter analysis; conditions: M14, 48 h, read-out: GI; procedure, shortened: as §2
# CCRF-CEM = assay: Growth inhibition of human CCRF-CEM cells at 10 uM after 48 hrs by coulter counter analysis; conditions: read-out: GI; procedure, shortened: as §2
Structure (SMILES),inhibition of growth at 10 µM (SW-620) [%],inhibition of growth at 10 µM (NCI-H23) [%],inhibition of growth at 10 µM (HCT-116) [%],inhibition of growth at 10 µM (U-251) [%],inhibition of growth at 10 µM (HCT-15) [%],inhibition of growth at 10 µM (SR) [%],inhibition of growth at 10 µM (NCI-H322M) [%],inhibition of growth at 10 µM (MCF7) [%],inhibition of growth at 10 µM (SF-295) [%],inhibition of growth at 10 µM (PC-3) [%],inhibition of growth at 10 µM (SF-268) [%],inhibition of growth at 10 µM (Malme-3M) [%],inhibition of growth at 10 µM (MOLT-4) [%],inhibition of growth at 10 µM [1] [%],inhibition of growth at 10 µM (IGROV-1) [%],inhibition of growth at 10 µM (COLO 205) [%],inhibition of growth at 10 µM (RXF 393) [%],inhibition of growth at 10 µM (UACC-62) [%],inhibition of growth at 10 µM (DU-145) [%],inhibition of growth at 10 µM (HL-60(TB)) [%],also measured
Cc1cnc(NC(=O)CCN2CCN(c3ccccc3)CC2)s1,< 10,< 10,< 10,< 10,< 10,14.3,< 10,< 10,< 10,< 10,< 10,< 10,< 10,< 10,< 10,< 10,< 10,< 10,< 10,< 10,inhibition of growth at 10 µM (RPMI-8226): < 10%; inhibition of growth at 10 µM (M14): < 10%
CCOC(=O)c1sc(NC(=O)CN(C)C)nc1C,< 10,< 10,< 10,< 10,< 10,< 10,< 10,< 10,< 10,< 10,< 10,< 10,< 10,< 10,< 10,< 10,< 10,< 10,< 10,< 10,inhibition of growth at 10 µM (RPMI-8226): < 10%; inhibition of growth at 10 µM (M14): < 10%
O=C(CN1CCN(c2ccccc2)CC1)Nc1nc(-c2ccccc2)cs1,< 10,18.6,17.7,< 10,54.6,< 10,11.3,19.3,15.9,26.3,< 10,23.4,31.3,< 10,26.5,12.4,< 10,36.6,< 10,22,inhibition of growth at 10 µM (CCRF-CEM): 22.7%; inhibition of growth at 10 µM (RPMI-8226): 25%; inhibition of growth at 10 µM (M14): 13.6%
O=C(CCN1CCN(c2ccccc2)CC1)Nc1nc(-c2ccccc2)cs1,10.9,31.4,41.7,15.6,20.6,19.9,13,12.7,13.6,28.3,22.3,< 10,37.9,14,33.5,< 10,11.8,33.2,18.2,< 10,inhibition of growth at 10 µM (CCRF-CEM): 31.4%; inhibition of growth at 10 µM (RPMI-8226): 16.8%; inhibition of growth at 10 µM (M14): < 10%
